According to ChEMBL document CHEMBL3751694, “1-Piperazinylphthalazines as potential VEGFR-2 inhibitors and anticancer agents: Synthesis and in vitro biological evaluation” (Eur J Med Chem, 2016):

Key:
Format in all cases: functional
T47D = experiment: Growth inhibition of human T47D cells at 10 uM after 48 hrs by SRB method; conditions: read-out: GI
Method in brief: (§1)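 NCI 56-line screen, single-dose primary assay at 10^-5 M. Cells grown in RPMI 1640 with 5% FBS and 2 mM L-glutamine, plated at 5000–40,000 cells/well and held 24 h at 37 °C, 5% CO2 before drug addition. Compound was given from DMSO stock, exposure 48 h, then TCA fixation and SRB staining with absorbance at 515 nm. % growth is taken relative to time-zero and untreated controls.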

NCI-H522 = experiment: Growth inhibition of human NCI-H522 cells at 10 uM after 48 hrs by SRB method; conditions: NCI-H522, 48 h, read-out: GI
Method in brief: (§2)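 NCI 56-line primary screen at a single 10^-5 M concentration. Cells grown in RPMI 1640 with 5% FBS and 2 mM L-glutamine, plated at 5000–40,000 cells/well, then preincubated for 24 h. Exposure was 48 h at 37 °C and 5% CO2. Adherent cells were fixed with cold TCA at 10% final, suspension cells at 16%. Staining used 0.4% SRB, read at 515 nm. Results are % growth inhibition relative to control.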

[1] = Growth inhibition of human UACC257 cells at 10 uM after 48 hrs by SRB method; conditions: UACC-257, 48 h, read-out: GI; method in brief: as §1
[2] = Growth inhibition of human IGROV1 cells at 10 uM after 48 hrs by SRB method; conditions: IGROV-1, 48 h, read-out: GI; method in brief: as §2
[3] = Growth inhibition of human […] cells at 10 uM after 48 hrs by SRB method; conditions: read-out: GI; method in brief: as §2
[4] = Growth inhibition of human PC3 cells at 10 uM after 48 hrs by SRB method; conditions: PC-3, 48 h, read-out: GI; method in brief: as §2
[5] = Growth inhibition of human MOLT4 cells at 10 uM after 48 hrs by SRB method; conditions: MOLT-4, 48 h, read-out: GI; method in brief: as §2
[6] = Growth inhibition of human HL-60(TB) cells at 10 uM after 48 hrs by SRB method; conditions: HL-60, 48 h, read-out: GI
Method in brief: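 NCI single-dose primary screen at 10^-5 M, 48 h exposure. Cells grown in RPMI 1640 with 5% FBS and 2 mM L-glutamine. Suspension cells fixed in situ with TCA (final 16%), stained with SRB, absorbance read at 515 nm. Percent growth inhibition calculated against time-zero and untreated control plates.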

MDA-MB-468 = experiment: Growth inhibition of human MDA-MB-468 cells at 10 uM after 48 hrs by SRB method; conditions: MDA-MB-468, 48 h, read-out: GI; method in brief: as §2
[7] = Growth inhibition of human HOP92 cells at 10 uM after 48 hrs by SRB method; conditions: HOP-92, 48 h, read-out: GI; method in brief: as §2
SR = experiment: Growth inhibition of human SR cells at 10 uM after 48 hrs by SRB method; conditions: read-out: GI; method in brief: as §2
K562 = experiment: Growth inhibition of human K562 cells at 10 uM after 48 hrs by SRB method; conditions: K562, 48 h, read-out: GI; method in brief: as §2
[8] = Growth inhibition of human UO31 cells at 10 uM after 48 hrs by SRB method; conditions: UO-31, 48 h, read-out: GI; method in brief: as §1
[9] = Growth inhibition of human OVCAR8 cells at 10 uM after 48 hrs by SRB method; conditions: OVCAR-8, 48 h, read-out: GI; method in brief: as §2
SK-MEL-5 = experiment: Growth inhibition of human SK-MEL-5 cells at 10 uM after 48 hrs by SRB method; conditions: SK-MEL-5, 48 h, read-out: GI; method in brief: as §2
NCI-H226 = experiment: Growth inhibition of human NCI-H226 cells at 10 uM after 48 hrs by SRB method; conditions: NCI-H226, 48 h, read-out: GI; method in brief: as §2
A498 = experiment: Growth inhibition of human A498 cells at 10 uM after 48 hrs by SRB method; conditions: A498, 48 h, read-out: GI; method in brief: as §2
HT-29 = experiment: Growth inhibition of human HT-29 cells at 10 uM after 48 hrs by SRB method; conditions: HT-29, 48 h, read-out: GI; method in brief: as §2
[10] = Growth inhibition of human COLO205 cells at 10 uM after 48 hrs by SRB method; conditions: COLO 205, 48 h, read-out: GI; method in brief: as §2
[11] = Growth inhibition of human BT549 cells at 10 uM after 48 hrs by SRB method; conditions: BT-549, 48 h, read-out: GI; method in brief: as §2
MDA-MB-231 = experiment: Growth inhibition of human MDA-MB-231 cells at 10 uM after 48 hrs by SRB method; conditions: MDA-MB-231, 48 h, read-out: GI; method in brief: as §2
MCF7 = experiment: Growth inhibition of human MCF7 cells at 10 uM after 48 hrs by SRB method; conditions: MCF7, 48 h, read-out: GI; method in brief: as §2
[12] = Growth inhibition of human UACC62 cells at 10 uM after 48 hrs by SRB method; conditions: UACC-62, 48 h, read-out: GI; method in brief: as §1
[13] = Growth inhibition of human Caki1 cells at 10 uM after 48 hrs by SRB method; conditions: CAKI-1, 48 h, read-out: GI; method in brief: as §2
SK-MEL-2 = experiment: Growth inhibition of human SK-MEL-2 cells at 10 uM after 48 hrs by SRB method; conditions: SK-MEL-2, 48 h, read-out: GI; method in brief: as §2

SMILES | inhibition of growth at 10 µM (T47D) | inhibition of growth at 10 µM (NCI-H522) | inhibition of growth at 10 µM [1] | inhibition of growth at 10 µM [2] | inhibition of growth at 10 µM [3] | inhibition of growth at 10 µM [4] | inhibition of growth at 10 µM [5] | inhibition of growth at 10 µM [6] | inhibition of growth at 10 µM (MDA-MB-468) | inhibition of growth at 10 µM [7] | inhibition of growth at 10 µM (SR) | inhibition of growth at 10 µM (K562) | inhibition of growth at 10 µM [8] | inhibition of growth at 10 µM (SK-MEL-5) | inhibition of growth at 10 µM (A498) | inhibition of growth at 10 µM [10] | further results
O=C(CN1CCN(c2nnc(-c3ccccc3)c3ccccc23)CC1)Nc1ccccc1Cl | 58% | 42% | 30% | 46% | 48% | 45% | 31% | 40% | 43% | 31% | 36% | 33% | 37% |  |  |  | 
O=C(CN1CCN(c2nnc(-c3ccccc3)c3ccccc23)CC1)Nc1c(Cl)cccc1Cl | 60% | 34% |  |  | 48% | 34% | 42% | 38% | 43% | 47% | 40% | 43% | 38% | 44% |  |  | inhibition of growth at 10 µM [9]: 35%; inhibition of growth at 10 µM (NCI-H226): 30%
CC(=O)c1sc(NC(=O)CN2CCN(c3nnc(-c4ccccc4)c4ccccc34)CC2)nc1C | 81% | 41% |  | 40% | 45% | 53% | 52% |  | 49% | 70% | 49% |  | 43% | 33% | 45% | 30% | inhibition of growth at 10 µM (HT-29): 31%; inhibition of growth at 10 µM [11]: 34%; inhibition of growth at 10 µM (MDA-MB-231): 41%
N#Cc1ccc(NC(=O)CN2CCN(c3nnc(-c4ccccc4)c4ccccc34)CC2)cc1 | 64% | 37% | 30% |  | 39% |  | 43% | 30% | 50% | 40% | 36% | 34% | 49% | 47% | 44% | 32% | inhibition of growth at 10 µM (MCF7): 30%; inhibition of growth at 10 µM [12]: 32%; inhibition of growth at 10 µM [13]: 34%
COc1ccc(C(=O)CN2CCN(c3nnc(-c4ccccc4)c4ccccc34)CC2)cc1 | 36% | 35% |  |  | 32% |  |  |  |  |  |  | 30% | 35% |  |  |  | 
O=C(CN1CCN(c2nnc(-c3ccccc3)c3ccccc23)CC1)Nc1ccc(Cl)cc1 | 57% | 53% |  |  | 40% | 32% | 41% | 30% | 53% |  | 40% | 30% | 34% |  | 36% |  | inhibition of growth at 10 µM (SK-MEL-2): 33%
